The subject of one assay is KB. As to the kind of experiment: Compound was evaluated for the inhibition of KB cell growth determined in quadruplicate assay. As to conditions: Homo sapiens. It counts as functional, cell-based. In short, it runs like this: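 KB cells at 3000–5000/well, compound added in quadruplicate at six to eight concentrations, 48 h at 37 °C (about two population doublings). Cells fixed with ethanol, stained with crystal violet, eluted dye read at 570 nm. IC50 from regression of percent inhibition on log concentration.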

For the next assay, the system named is Human alphaherpesvirus 1. As to the kind of experiment: Compound was evaluated for the antiviral activity against HSV-1 determined by using ELISA method. It counts as functional, organism-based. In a few lines: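 HSV-1 (KOS strain in most experiments) at 100 PFU/well on BSC-1 cells (10 000/well), drug in quadruplicate, 3–5 days at 37 °C. Wells blocked, probed with HRP-conjugated rabbit anti-HSV-1 antibody, developed with tetramethylbenzidine and read at 450 and 570 nm. Percent absorbance reduction versus virus-only wells; IC50 from regression on log concentration.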
A general note: In an ELISA, binding on a coated surface is turned into a signal by an enzyme label.

Assay [1] concerns Human betaherpesvirus 5. As to the kind of experiment: Compound was evaluated for the antiviral activity against HCMV determined by using Plaque assay. The assay is classed as functional, organism-based. In a few lines: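 Towne strain HCMV (plaque-purified P0) on HFF monolayers, about 100 PFU/cm², 2 h adsorption at 37 °C. Compounds added in growth medium, four to eight concentrations, duplicate wells. Incubated 7–10 days at 37 °C, then crystal violet stain and microscopic plaque count. Percent plaque reduction versus no-drug wells, regressed on log concentration to give IC50.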

In the next assay the test system is HFF. In words: Compound was evaluated for the visual cytotoxicity scored on HFF cells at time of HCMV plaque enumeration. The assay is classed as functional, cell-based. As to conditions: Homo sapiens. In short, it runs like this:
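Stationary HFF cells not affected by virus in the HCMV plaque assay, inspected microscopically for cytotoxicity when plaques were counted (after 7–10 days at 37 °C). Reported as IC50.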

The subject of assay [2] is Human betaherpesvirus 5. In words: Compound was evaluated for the antiviral activity against HCMV determined by using Yield reduction assay. The assay is classed as functional. In short, it runs like this: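 HFF cells at 12 500 cells/well, infected with Towne HCMV at MOI 0.5–1 PFU/cell. Compounds added after adsorption, 1:3 serial dilutions spanning about 1000-fold (e.g. 100–0.14 μM), in duplicate. 7 days at 37 °C, one freeze-thaw, then progeny titred by plaque count on fresh HFF plates. Reported as IC90.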

The IC50 is the point on the concentration scale where inhibition reaches its midpoint. In general, IC90 refers to the concentration at which the effect reaches the 90% level.

Regarding `Clc1nc2cc(Cl)c(Cl)cc2[nH]1`, the IC50 in the assay with KB was 19 µM; with Human alphaherpesvirus 1, 51 µM; with Human betaherpesvirus 5 [1] it was 6.4 µM; with HFF it was 24 µM.

In the case of `Nc1nc2cc(Cl)c(Cl)cc2n1C1O[C@H](CO)[C@@H](O)[C@H]1O` (some centres not stated), the IC90 with Human betaherpesvirus 5 [2] came to 8 µM. In addition, the IC50 amounted to 40 µM with KB, 50 µM with Human alphaherpesvirus 1, 40 µM with Human betaherpesvirus 5 [1] and 32 µM with HFF.

On to `OC[C@H]1O[C@H](n2c(Br)nc3cc(Cl)c(Cl)cc32)[C@@H](O)[C@H]1O`, for which the IC90 in the assay with Human betaherpesvirus 5 [2] amounted to 0.2 µM. Also, the IC50 is greater than 100 µM with KB, 130 µM in the assay with Human alphaherpesvirus 1, 0.7 µM with Human betaherpesvirus 5 [1] and 118 µM with HFF.

In turn, `OC[C@H]1OC(n2c(I)nc3cc(Cl)c(Cl)cc32)[C@H](O)[C@@H]1O` (some centres not stated) came in with an IC90 in the assay with Human betaherpesvirus 5 [2] of 26 µM. In addition, the IC50 was determined as 23 µM in the assay on KB, 21 µM in the assay with Human alphaherpesvirus 1, 30 µM in the assay on Human betaherpesvirus 5 [1] and 118 µM in the assay on HFF.

Take `CC(=O)OC[C@H]1O[C@@H](n2c(Cl)nc3cc(Cl)c(Cl)cc32)[C@H](OC(C)=O)[C@@H]1OC(C)=O`: the IC90 in the assay with Human betaherpesvirus 5 [2] turned out to be 0.2 µM. Besides, the IC50 was greater than 100 µM in the assay on KB, 2 µM in the assay with Human betaherpesvirus 5 [1] and 100 µM with HFF.

In turn, `CC(=O)OC[C@H]1O[C@@H](n2c(Br)nc3cc(Cl)c(Cl)cc32)[C@H](OC(C)=O)[C@@H]1OC(C)=O` came in with an IC90 in the assay on Human betaherpesvirus 5 [2] of 0.2 µM. Also, the IC50 with KB is 25 µM; in the assay on Human alphaherpesvirus 1, greater than 100 µM; in the assay on Human betaherpesvirus 5 [1], 1.5 µM; with HFF it was 100 µM.

Compound `Nc1nc2c(ncn2COC(CO)CO)c(=O)[nH]1` [GANCICLOVIR] displayed an IC90 in the assay with Human betaherpesvirus 5 [2] of 1.6 µM. The IC50 in the assay with KB and in the assay on HFF was greater than 100 µM throughout.

The compound `OC[C@H]1O[C@@H](n2c(Cl)nc3cc(Cl)c(Cl)cc32)[C@H](O)[C@@H]1O` gave an IC90 in the assay with Human betaherpesvirus 5 [2] of 1.4 µM. The half-inhibitory concentration (IC50) with KB was found to be 210 µM; with Human alphaherpesvirus 1, 102 µM; in the assay with Human betaherpesvirus 5 [1] it was 2.9 µM; with HFF, 238 µM.

On to `OC[C@H]1OC(n2c(O)nc3cc(Cl)c(Cl)cc32)[C@H](O)[C@@H]1O` (some centres not stated), for which the IC50 in the assay on Human betaherpesvirus 5 [1] was greater than 100 µM; with HFF, 100 µM.

For `Nc1nc2cc(Cl)c(Cl)cc2[nH]1`, the IC50 with KB was greater than 100 µM; in the assay on Human alphaherpesvirus 1, greater than 100 µM; in the assay with Human betaherpesvirus 5 [1] it was 100 µM; with HFF it was 100 µM.

Take `OC[C@H]1O[C@@H](n2cnc3cc(Cl)c(Cl)cc32)[C@H](O)[C@@H]1O` [DICHLORORIBOBENZIMIDAZOLE]: the 90% effect level in the assay on Human betaherpesvirus 5 [2] (IC90) was put at 19 µM. Further, the results for the IC50 in the assay with KB and in the assay with HFF were 36 µM and 24 µM, respectively.

As for `O=[N+]([O-])c1c(Cl)c(Cl)cc2c1nc(O)n2C1O[C@H](CO)[C@@H](O)[C@H]1O` (some centres not stated), the results for the IC50 in the assay on Human alphaherpesvirus 1, in the assay on Human betaherpesvirus 5 [1] and in the assay with HFF were greater than 100 µM, greater than 100 µM and 100 µM, respectively.

As to `O=C(O)P(=O)(O)O` [FOSCARNET SODIUM], the IC50 with HFF is greater than 100 µM.

For `Clc1cc2nc(Br)[nH]c2cc1Cl`, the IC50 in the assay with KB was found to be 56 µM; in the assay on Human betaherpesvirus 5 [1], 12 µM; in the assay on HFF, 21 µM.

These data come from ChEMBL document CHEMBL1128463, “Design, synthesis, and antiviral activity of certain 2,5,6-trihalo-1-(beta-D-ribofuranosyl)benzimidazoles” (J Med Chem, 1995).
